Compounds with a hit are over-represented: about 4.6% of the library has one in this group of screens.
TAAR1 antagonist: antagonists of human TAAR1 | Q96RJ0 | CHO RD-HGA16 TAAR1, Fluo-8 calcium fluorescence, antagonist | inhibition, % at 3 µM | actives 1.5% (n = 360,000);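 active means inhibition above a per-plate cutoff, the mean inhibition of test compounds on that plate plus 3 SD, cut at about 49% in these data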;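 further: 0% = DMSO plus EC80 beta-PEA response and 100% = DMSO alone without agonist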
Target sequence (Q96RJ0 whole entry, looked up): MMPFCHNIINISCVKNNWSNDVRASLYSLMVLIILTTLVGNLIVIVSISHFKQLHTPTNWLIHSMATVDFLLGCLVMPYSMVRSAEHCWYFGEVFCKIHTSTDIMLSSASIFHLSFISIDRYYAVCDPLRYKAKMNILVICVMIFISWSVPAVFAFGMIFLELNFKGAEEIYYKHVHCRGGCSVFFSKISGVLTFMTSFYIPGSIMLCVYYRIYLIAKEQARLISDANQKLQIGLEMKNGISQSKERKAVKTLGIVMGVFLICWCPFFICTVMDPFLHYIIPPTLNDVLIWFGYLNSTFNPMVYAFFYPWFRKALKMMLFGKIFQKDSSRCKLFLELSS
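System: RD-HGA16 CHO cells with stable hTAAR1 and Gα16 | Probe or stimulus: EC80 β-phenethylamine stimulus | Dosing: 3 µM, single point | Times: Dye loading 75 min at 37 °C, then 30 min room temperature | Measured by: Fluo-8 calcium-sensitive fluorescence | Read-out basis: % inhibition of agonist calcium response | Replicates: n of 1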
OX1R antag-1: blocks the human orexin 1 receptor; actives 0.43% (n = 330,000); inhibition, % at 5 µM; O43613; CHO/OX1R cells, Fluo-8 calcium fluorescence, orexin A;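 active means inhibition above its plate's threshold, mean inhibition of all tested compounds on the plate plus 3 SD, cut at about 37% in these data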;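 further: 0% = orexin A challenge wells and 100% = SB-334867-A antagonist wells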
OX1R antag-2: blocks the human orexin 1 receptor; O43613; OX1R-expressing cells, FRET antagonist read-out; inhibition, % at 6.6 µM; actives 1.8% (n = 330,000); AID 485270; in the data active means inhibition mostly above about 38%, no sharp cut-off; inactive means mostly below about 40%;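 further: 0% = agonist challenge alone and 100% = reference antagonist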
CHO parental Ca: counter-screen: ATP calcium response change in parental CHO cells; AID 463079; actives 0.63% (n = 330,000); inhibition, % at 5.6 µM; parental CHO-K1, ATP-induced calcium, Fluo-8 fluorescence;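 active means inhibition above that plate's mean sample inhibition plus 3 SD, cut at about 26% in these data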;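 further: 0% = ATP-challenged DMSO wells and 100% = DMSO wells without ATP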
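Assay system – parental CHO cells · Reagent – ATP stimulus · Detection – intracellular calcium via Fluo-8 no-wash fluorescent dye · Evaluation – percent inhibition of ATP-evoked calcium rise, normalized to controls · Controls – ATP wells versus no-ATP DMSO wells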
GPR7 antag: human neuropeptides B/W receptor 1 antagonism; P48145; GPR7-expressing cells, fluorescence antagonist assay; inhibition, % at 4.4 µM; actives 1.1% (n = 290,000); AID 1861; in the data active means inhibition above about 16%, passing the limit was not always enough;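 further: cells stimulated with the agonist NPW; 0% = agonist with vehicle and 100% = vehicle without agonist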
Target sequence (P48145 whole entry, looked up): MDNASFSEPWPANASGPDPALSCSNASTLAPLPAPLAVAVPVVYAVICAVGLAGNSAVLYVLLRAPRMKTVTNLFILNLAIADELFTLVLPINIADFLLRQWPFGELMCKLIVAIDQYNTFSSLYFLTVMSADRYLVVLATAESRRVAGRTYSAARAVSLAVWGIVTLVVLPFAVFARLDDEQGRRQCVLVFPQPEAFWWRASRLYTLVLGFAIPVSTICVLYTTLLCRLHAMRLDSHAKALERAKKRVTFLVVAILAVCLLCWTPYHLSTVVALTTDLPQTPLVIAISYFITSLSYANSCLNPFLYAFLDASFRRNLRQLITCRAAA
TAAR1 ag: human TAAR1 agonism; AID 624467; actives 0.99% (n = 360,000); CHO RD-HGA16 TAAR1, Fluo-8 calcium fluorescence; vehicle wells 0%, saturating PEA agonist 100%; activation, % at 3 µM;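 active means activation above the mean activation of all test compounds in the run plus 3 SD, cut at about 38% in these data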
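Benchmarks: low control DMSO, high control PEA (EC100); System: CHO RD-HGA16 cells carrying human TAAR1 plus Gα16; Detection: Fluo-8 fluorescence, 5 s baseline then 140 s kinetic read; Schedule: 17-24 h plating, Fluo-8 75 min 37 °C, 30 min RT; Read-out basis: % activation from peak over basal fluorescence ratio, DMSO-to-PEA scaled.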
GPR7 antag cf: confirmation of human GPR7 antagonists | shares compounds with GPR7 antag | GPR7-expressing cells, calcium fluorescence antagonist mode | inhibition, % at 4.4 µM | actives 52% (n = 2,400); in the data active means inhibition above about 24%;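 further: stimulated with the GPR7 agonist NPW; 0% = agonist plus vehicle and 100% = vehicle alone without agonist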
MCHR1 antag: MCHR1 (human) antagonism in GPR7 counter-screen | shares compounds with GPR7 antag | AID 2148 | MCHR1-expressing cells, fluorescence antagonist assay | actives 62% (n = 2,400) | inhibition, % at 4.4 µM; in the data active means inhibition above about 22%;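 further: 0% = vehicle with agonist and 100% = vehicle without agonist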
The depositor's hits bear a star; / = not tested or not shown.

SMILES	TAAR1 antagonist	OX1R antag-1	OX1R antag-2	CHO parental Ca	GPR7 antag	TAAR1 ag	GPR7 antag cf	MCHR1 antag
COc1ccc(OCCSc2nnc(-c3ccoc3C)n2C)cc1	-3	-13	12	-6	1	6	/	/
CN(C(=O)CSc1nnc(-c2ccccc2F)o1)c1ccccc1	-10	-17	11	-4	/	1	/	/
Cc1cc(Cl)ccc1OCC(=O)N1CCN(c2ncccn2)CC1	18	-21	15	-17	24*	2	-6	3
COc1ccc(CC(=O)OCC(=O)NC(=O)NC2CCCC2)cc1	-11	-10	-4	-9	/	0	/	/
Cc1cccc(/C(N)=N/OC(=O)c2ccc(F)cc2)c1	-6	-7	8	-4	-9	5	/	/
CCCCS(=O)(=O)N1CCCC(C(=O)Oc2ccccc2OC)C1 (configuration not stated)	-9	-27	6	-12	-8	-1	/	/
CCCCCCN1C=C/C(=C\C=C(C#N)C#N)c2ccccc21	13	10	46	-1	-6	10	/	/
Cc1ccc(S(=O)(=O)Oc2ccc(/C=C3\C(=N)N4N=C(S(C)(=O)=O)SC4=NC3=O)cc2)cc1	5	2	23	24	30*	-2	14	8
COc1ccccc1CNC(=O)CSc1nc(-c2ccccc2)cn1N	-16	10	73*	-3	27*	4	-10	8
Cc1cccc(C)c1NC(=O)CN(C)CC(=O)Nc1ccccc1Oc1ccccc1	6	-10	21	-20	32*	7	26*	26*
Cc1cc(C)cc(NC(=O)CCc2ccc(C)o2)c1	-10	-22	15	-12	29*	-4	-12	7
CC(=O)N1CCc2c(sc(NC(=O)c3ccc([N+](=O)[O-])o3)c2C#N)C1	-18	/	/	/	-9	16	/	/
Cc1ccc([N+](=O)[O-])cc1N=C1C(=O)Nc2ccccc21	-22	-24	17	-2	10	1	/	/
O=C(COC(=O)c1cc(S(=O)(=O)N2CCOCC2)cs1)c1ccccc1	7	-16	7	-11	25*	6	9	11
Cc1cccc(OCC(=O)Nc2ccc3c(c2)C(=O)NC3=O)c1	18	6	14	4	12	11	/	/
COCc1cc(C)nc(N2CCCCC2)c1C#N	-16	-26	-1	-7	7	15	/	/
O=C(CCN1C(=O)/C(=C\c2ccccc2)SC1=S)N1CCCCC1	-11	-5	12	-14	22*	-1	8	-1
CCN1CCN(C(=O)c2ccc3c(c2)N(Cc2ccc(C)cc2)CCS3)CC1	-22	-19	19	-31	/	3	/	12
Clc1ccc(CN(Cc2ccc(Cl)cc2)c2nn[nH]n2)cc1	0	2	31	-5	26*	-2	25*	21
O=C(Nc1nc(-c2ccccc2)cs1)C1CCCO1 (configuration not stated)	-1	-17	8	-6	12	10	/	/
CCCN(CC(=O)Nc1ccc(Cl)cc1Cl)C(=O)/C=C/c1cc(OC)ccc1OC	23	-24	18	-27	-4	0	/	/
COc1ccc(NC2=NCCCCC2)cc1	7	-17	4	4	-3	3	/	/
N#CC(c1ccc(Cl)cc1)c1ccc2c(C(F)(F)F)cc(C(F)(F)F)nc2n1 (configuration not stated)	46	26	38	18	33*	6	59*	50*
O=C(Nc1cccc(C(=O)O)c1)/C(=C/c1cccc([N+](=O)[O-])c1)NC(=O)c1cccc(Br)c1	-17	-1	51	-3	/	0	/	/
O=S(=O)(NCc1csc(-c2cccnc2)n1)c1ccc(F)cc1	-29	-14	18	-5	11	13	/	/
SMILES	TAAR1 antagonist	OX1R antag-1	OX1R antag-2	CHO parental Ca	GPR7 antag	TAAR1 ag	GPR7 antag cf	MCHR1 antag
COc1ccccc1CC(=O)N1CCN(c2ccc([N+](=O)[O-])cc2)CC1	23	-6	12	0	25*	4	7	36*
CNC(=O)/C(C#N)=C/c1c(N(Cc2ccccc2)Cc2ccccc2)nc2c(C)cccn2c1=O	22	-16	14	-3	39*	18	23	49*
Cc1ccc(NC(=S)N(CCCN2CCCC2)Cc2cccn2Cc2ccc(Cl)cc2)cc1Cl	-39	-6	7	-16	15	11	/	/
CC(C)(OC(=O)c1cccs1)c1cc2ccccc2c(=O)o1	4	6	3	-17	/	3	/	/
CCN(CC#CCC(O)(c1ccccc1)C1CCCC1)C(C)C (configuration not stated)	3	-18	20	-22	29*	11	3	-1
CCC(C)n1c(SCc2ccc([N+](=O)[O-])cc2)nc2ccsc2c1=O (configuration not stated)	34	-17	23	-26	25*	5	23	44*
O=C(Nc1ccc([N+](=O)[O-])cc1)Nc1ccc(OC(F)F)c(Cl)c1	60*	84*	76*	100*	23*	8	72*	75*
CCOC(=O)c1ccc(NC(=O)CCNS(=O)(=O)c2cc(Br)cnc2N)cc1	-16	2	29	2	1	5	/	/
CC(C)(C)C(=O)NC1CC2CCCC(C1)N2C(=O)Nc1ccc(Cl)cc1 (configuration not stated)	11	-9	5	3	-10	1	/	/
Cc1[nH]c(=O)[nH]c(=O)c1/C=C/C(=O)OCC(C)C	0	-3	18	-7	1	6	/	/
Cc1cc(O)c(C(C)C)cc1C1(c2cc(C(C)C)c(O)cc2C)OC(=O)c2ccccc21	-35	-5	0	1	28	2	17	14
c1ccc(CNCCC(Cc2ccccc2)c2ccco2)cc1 (configuration not stated)	-9	-38	13	-47	23*	16	28*	35*
NS(=O)(=O)c1cccc(NC(=O)CN2CCC(Cc3ccccc3)CC2)c1	1	-9	15	-12	1	1	/	/
O=C(CN1CCOc2ccccc21)NC1CCCCCCC1	3	-19	16	-5	25*	1	7	5

Screens deposited in PubChem by The Scripps Research Institute Molecular Screening Center.
